Assay results published in ChEMBL document CHEMBL4699593, “Identification of 2,4-Disubstituted Imidazopyridines as Hemozoin Formation Inhibitors with Fast-Killing Kinetics and In Vivo Efficacy in the Plasmodium falciparum NSG Mouse Model” (J Med Chem, 2020).
Active and inactive are the calls of the source. No cut-off for these calls is given here.

Columns and labels:
Plasmodium falciparum [1] = test: Antimalarial activity against asexual ring stage of Plasmodium falciparum NF54 measured after 24 hrs by [3H]hypoxanthine incorporation assay; format: functional, organism-based
Method in brief: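 Tested on a synchronized asexual blood-stage culture of P. falciparum, with IC50 determined separately for the ring and the schizont stage.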

CHO = test: Cytotoxicity against CHO cells assessed as reduction in cell viability by MTT assay; format: cell-based, Cricetulus griseus; details: chinese hamster
Method in brief: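 Cytotoxicity was measured in Chinese hamster ovary (CHO) cells and reported as CC50. The selectivity index is CC50 divided by NF54 IC50.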

[2] = Tmax in Plasmodium falciparum 3D70087/N9 infected NSG mouse at 1.5 mg/kg, po by LC-MS/MS analysis; format: ADME, organism-based; details: in vivo
Method in brief: (§1)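 P. falciparum-infected NSG mice received escalating single oral doses of 1.5, 5, 15, 50 and 100 mg/kg.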

[3] = Dose normalized AUC (0 to 24 hrs) in Plasmodium falciparum 3D70087/N9 infected NSG mouse at 5 mg/kg, po by LC-MS/MS analysis; format: ADME, organism-based; details: in vivo
Method in brief: (§2)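 Oral (PO) dosing of NSG (NODscidIL2Rγnull) mice infected with P. falciparum. Cmax and AUC0–24 are taken from the infected-mouse PK analysis and are also expressed divided by dose.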

Plasmodium falciparum [4] = test: Antiplasmodial activity against multidrug-sensitive asexual blood stage Plasmodium falciparum NF54 strain assessed as reduction in parasite growth after 72 hrs by NBT reagent based LDH assay; format: functional, organism-based; details: NF54, 72 h
Plasmodium falciparum [5] = test: Antiplasmodial activity against multidrug-resistant asexual blood stage Plasmodium falciparum K1 strain assessed as reduction in parasite growth after 72 hrs by NBT reagent based LDH assay; format: functional, organism-based; details: K1, 72 h
Method in brief: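 Asexual blood-stage K1 (multidrug-resistant) parasites were read out by the parasite lactate dehydrogenase (pLDH) assay. […] Most individual values varied less than 2× (maximum 3×).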

[6] = molecular target: Voltage-gated inwardly rectifying potassium channel KCNH2 (Homo sapiens, UniProt Q12809); test: Inhibition of human ERG by patch clamp method
[7] = AUC (0 to 24 hrs) in Plasmodium falciparum 3D70087/N9 infected NSG mouse at 1.5 mg/kg, po by LC-MS/MS analysis; format: ADME, organism-based; parameters: time < 24 hr, route oral, dose 1.5 mg/kg; details: in vivo; method in brief: as §2
hERG = test: Selectivity index, ratio of IC50 for inhibition of human ERG by patch clamp method to IC50 for antiplasmodial activity against multidrug-sensitive asexual blood stage Plasmodium falciparum NF54; format: toxicity; details: read-out: Ratio IC50
[8] = Dose normalized Cmax in Balb/c mouse at 20 mg/kg, po by LC-MS/MS analysis; format: ADME, organism-based; details: in vivo
Method in brief: (§3)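 Healthy Balb/c mice dosed i.v. or orally. Parameters come from non-compartmental analysis of compound concentration over time. […] Clearance is blood clearance (CL_b).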

[9] = Dose normalized Cmax in Plasmodium falciparum 3D70087/N9 infected NSG mouse at 1.5 mg/kg, po by LC-MS/MS analysis; format: ADME, organism-based; details: in vivo; method in brief: as §2
Plasmodium falciparum [10] = test: Antiplasmodial activity against early ring-stage synchronized Plasmodium falciparum assessed as increase in free heme after 32 hrs by Giemsa-staining based haemocytometric counting method; format: functional, organism-based
Method in brief: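 Whole-parasite cell fractionation assay run as a dose response. Free heme and hemozoin were measured intracellularly across increasing compound concentrations.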

[11] = Tmax in Plasmodium falciparum 3D70087/N9 infected NSG mouse at 50 mg/kg, po by LC-MS/MS analysis; format: ADME, organism-based; details: in vivo; method in brief: as §1
[12] = AUC (0 to t) in Balb/C mouse at 20 mg/kg, po by LC-MS/MS analysis; format: ADME, organism-based; parameters: dose 20 mg/kg; details: in vivo; method in brief: as §3
[13] = AUC in Plasmodium falciparum infected NSG mouse at 62 mg/kg, po by LC-MS/MS analysis; format: ADME, organism-based; parameters: dose 62 mg/kg; details: in vivo
Plasmodium falciparum [14] = test: Antimalarial activity against Plasmodium falciparum 3D70087/N9 infected in NOD-SCID IL2Rgamma null mouse assessed as parasitemia at 50 mg/kg, po qd administered for 4 days measured on day 6 post-infection by microscopy based flow cytometry; format: functional, organism-based; details: time 4.0 day
Method in brief: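 NSG mice were infected with P. falciparum and given oral compound once daily for 4 days at 50 mg/kg, starting three days after inoculation. Parasitemia was followed to day 6 post-infection against the limit of detection.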

[15] = Dose normalized Cmax in Plasmodium falciparum 3D70087/N9 infected NSG mouse at 100 mg/kg, po by LC-MS/MS analysis; format: ADME, organism-based; details: in vivo; method in brief: as §2
[16] = Drug recovery in mouse urine by LC-MS/MS analysis; format: ADME, tissue-based; details: in vivo
[17] = Lipophilicity, log D of compound at pH 7.4; format: physicochemical; details: buffer
[18] = Dose normalized AUC (0 to 24 hrs) in Plasmodium falciparum 3D70087/N9 infected NSG mouse at 100 mg/kg, po by LC-MS/MS analysis; format: ADME, organism-based; details: in vivo; method in brief: as §2
[19] = Dose normalized AUC (0 to 24 hrs) in Plasmodium falciparum 3D70087/N9 infected NSG mouse at 1.5 mg/kg, po by LC-MS/MS analysis; format: ADME, organism-based; details: in vivo; method in brief: as §2
[20] = Dose normalized Cmax in Plasmodium falciparum 3D70087/N9 infected NSG mouse at 5 mg/kg, po by LC-MS/MS analysis; format: ADME, organism-based; details: in vivo; method in brief: as §1
[21] = Dose normalized AUC (0 to 24 hrs) in Plasmodium falciparum 3D70087/N9 infected NSG mouse at 15 mg/kg, po by LC-MS/MS analysis; format: ADME, organism-based; details: in vivo; method in brief: as §2
[22] = AUC (0 to 24 hrs) in Plasmodium falciparum 3D70087/N9 infected NSG mouse at 5 mg/kg, po by LC-MS/MS analysis; format: ADME, organism-based; parameters: time < 24 hr, route oral, dose 5 mg/kg; details: in vivo; method in brief: as §2
[23] = Cmax in Balb/C mouse at 20 mg/kg, po by LC-MS/MS analysis; format: ADME, organism-based; parameters: route oral, dose 20 mg/kg; details: in vivo; method in brief: as §3
[24] = Clearance in Balb/C mouse blood at 2 mg/kg, iv by LC-MS/MS analysis; format: ADME, organism-based; details: whole blood; method in brief: as §3
[25] = AUC (0 to 24 hrs) in Plasmodium falciparum 3D70087/N9 infected NSG mouse at 15 mg/kg, po by LC-MS/MS analysis; format: ADME, organism-based; parameters: time < 24 hr, route oral, dose 15 mg/kg; details: in vivo; method in brief: as §2
[26] = AUC (0 to 24 hrs) in Plasmodium falciparum 3D70087/N9 infected NSG mouse at 50 mg/kg, po by LC-MS/MS analysis; format: ADME, organism-based; parameters: time < 24 hr, route oral, dose 50 mg/kg; details: in vivo; method in brief: as §2
[27] = Drug metabolism in mouse blood assessed as N-demethylation by LC-MS/MS analysis; format: ADME, tissue-based
[28] = Cmax in Plasmodium falciparum 3D70087/N9 infected NSG mouse at 5 mg/kg, po by LC-MS/MS analysis; format: ADME, organism-based; parameters: route oral, dose 5 mg/kg; details: in vivo; method in brief: as §2
[29] = Cmax in Plasmodium falciparum 3D70087/N9 infected NSG mouse at 100 mg/kg, po by LC-MS/MS analysis; format: ADME, organism-based; parameters: route oral, dose 100 mg/kg; details: in vivo; method in brief: as §2
[30] = Selectivity index, ratio of CC50 for cytotoxicity against CHO cells assessed as reduction in cell viability to IC50 for antiplasmodial activity against multidrug-sensitive Plasmodium falciparum NF54 assessed as reduction in parasite growth; format: toxicity, cell-based; details: hamster, read-out: Ratio CC50/IC50
[31] = Dose normalized AUC (0 to 24 hrs) in Plasmodium falciparum 3D70087/N9 infected NSG mouse at 200 mg/kg, po by LC-MS/MS analysis; format: ADME, organism-based; details: in vivo; method in brief: as §2
Plasmodium falciparum [32] = test: Antiplasmodial activity against early stage (I to III) Plasmodium falciparum NF54 gametocytes at 5 uM incubated for 48 hrs under hypoxia condition by luciferase reporter gene assay relative to control; format: functional
[33] = Cmax in Plasmodium falciparum 3D70087/N9 infected NSG mouse at 1.5 mg/kg, po by LC-MS/MS analysis; format: ADME, organism-based; parameters: route oral, dose 1.5 mg/kg; details: in vivo; method in brief: as §2

Chain of Voltage-gated inwardly rectifying potassium channel KCNH2 (Q12809 whole entry): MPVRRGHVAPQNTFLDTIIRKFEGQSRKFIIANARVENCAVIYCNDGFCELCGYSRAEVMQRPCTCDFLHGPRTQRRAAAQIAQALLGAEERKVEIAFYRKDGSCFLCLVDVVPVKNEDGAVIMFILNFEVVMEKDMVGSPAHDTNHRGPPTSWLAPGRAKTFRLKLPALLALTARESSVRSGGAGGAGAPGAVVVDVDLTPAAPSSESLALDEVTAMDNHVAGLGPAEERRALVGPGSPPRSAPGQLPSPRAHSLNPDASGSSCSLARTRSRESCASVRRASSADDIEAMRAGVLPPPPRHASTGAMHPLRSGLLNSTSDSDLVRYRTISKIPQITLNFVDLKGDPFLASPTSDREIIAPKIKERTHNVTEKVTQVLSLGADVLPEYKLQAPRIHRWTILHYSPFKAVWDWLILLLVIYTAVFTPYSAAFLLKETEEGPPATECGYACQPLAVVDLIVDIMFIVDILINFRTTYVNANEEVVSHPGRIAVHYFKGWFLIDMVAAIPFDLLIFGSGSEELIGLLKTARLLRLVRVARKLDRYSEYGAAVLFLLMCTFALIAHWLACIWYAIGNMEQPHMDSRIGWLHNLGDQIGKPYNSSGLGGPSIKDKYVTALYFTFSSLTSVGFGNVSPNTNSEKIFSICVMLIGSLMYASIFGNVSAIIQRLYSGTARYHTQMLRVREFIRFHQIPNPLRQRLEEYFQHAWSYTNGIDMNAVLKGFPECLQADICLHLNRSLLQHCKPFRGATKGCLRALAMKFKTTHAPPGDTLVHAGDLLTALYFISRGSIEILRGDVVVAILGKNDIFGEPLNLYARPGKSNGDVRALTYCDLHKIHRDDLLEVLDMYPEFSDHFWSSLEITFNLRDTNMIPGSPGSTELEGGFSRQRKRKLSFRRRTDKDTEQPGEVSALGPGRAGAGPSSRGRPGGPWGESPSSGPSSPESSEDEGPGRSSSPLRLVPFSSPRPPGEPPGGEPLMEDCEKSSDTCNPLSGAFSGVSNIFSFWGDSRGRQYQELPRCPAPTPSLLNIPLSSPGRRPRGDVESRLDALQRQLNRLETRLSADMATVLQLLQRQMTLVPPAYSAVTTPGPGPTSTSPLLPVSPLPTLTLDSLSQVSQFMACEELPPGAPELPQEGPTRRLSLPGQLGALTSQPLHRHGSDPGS

## CN1CCN(CC2CCN(c3nccc4[nH]c(-c5cc(F)cc(F)c5)nc34)CC2)CC1
Plasmodium falciparum [1]
  IC50: 27 nM
CHO
  CC50: 23000 nM
[2]
  Tmax: 1.5 h
[3]
  AUC/dose: 34 µM·kg·min/mg
Plasmodium falciparum [4]
  IC50: 23 nM
Plasmodium falciparum [5]
  IC50: 41 nM
[6]
  IC50: > 30000 nM
[7]
  AUC: 46 µM·min
hERG
  selectivity ratio: > 1300
[8]
  Cmax/dose: 0.08 µM·kg/mg
[9]
  Cmax/dose: 0.03 µM·kg/mg
Plasmodium falciparum [10]
  Activity: inactive
[11]
  Tmax: 12.5 h
[12]
  AUCt: 20 µM·h
[13]
  AUC: 58.3 µM·h
Plasmodium falciparum [14]
  Activity: Below limit of detection
[15]
  Cmax/dose: 0.07 µM·kg/mg
[16]
  Drug recovery: Active
[17]
  logD: 2.6
[18]
  AUC/dose: 51 µM·kg·min/mg
[19]
  AUC/dose: 31 µM·kg·min/mg
[20]
  Cmax/dose: 0.03 µM·kg/mg
[21]
  AUC/dose: 65 µM·kg·min/mg
[22]
  AUC: 170 µM·min
[23]
  Cmax: 1500 nM
[24]
  clearance: 20.2 mL/min/kg
[25]
  AUC: 969 µM·min
[26]
  AUC: 2856 µM·min
[27]
  Drug metabolism: Metabolite_Detected
[28]
  Cmax: 130 nM
[29]
  Cmax: 6680 nM
[30]
  selectivity ratio: 1040
[31]
  AUC/dose: 62 µM·kg·min/mg
Plasmodium falciparum [32]
  inhibition at 5 µM: < 50%
[33]
  Cmax: 40 nM
